ChEMBL document CHEMBL1131242, “6beta-Acetoxynortropane: a potent muscarinic agonist with apparent selectivity toward M2-receptors” (J Med Chem, 1998)
pEC50, pKi: −log10 of the molar value.

Experiments:
[1] = target: Muscarinic acetylcholine receptor M1 (Homo sapiens) (UniProt P11229); experiment: Inhibitory activity against stimulation of [3H]inositol monophosphate accumulation in [3H]inositol-labelled CHO transfected cells mediated by Muscarinic acetylcholine receptor M1
[2] = target: T1, Muscarinic acetylcholine receptor M1 (Homo sapiens, UniProt P11229); experiment: Inhibition of binding of [3H]quinuclidinyl benzilate to muscarinic receptors in membranes of CHO cells transfected with Muscarinic acetylcholine receptor M1; assay type: cell membranes
T1 sequence (P11229 whole entry): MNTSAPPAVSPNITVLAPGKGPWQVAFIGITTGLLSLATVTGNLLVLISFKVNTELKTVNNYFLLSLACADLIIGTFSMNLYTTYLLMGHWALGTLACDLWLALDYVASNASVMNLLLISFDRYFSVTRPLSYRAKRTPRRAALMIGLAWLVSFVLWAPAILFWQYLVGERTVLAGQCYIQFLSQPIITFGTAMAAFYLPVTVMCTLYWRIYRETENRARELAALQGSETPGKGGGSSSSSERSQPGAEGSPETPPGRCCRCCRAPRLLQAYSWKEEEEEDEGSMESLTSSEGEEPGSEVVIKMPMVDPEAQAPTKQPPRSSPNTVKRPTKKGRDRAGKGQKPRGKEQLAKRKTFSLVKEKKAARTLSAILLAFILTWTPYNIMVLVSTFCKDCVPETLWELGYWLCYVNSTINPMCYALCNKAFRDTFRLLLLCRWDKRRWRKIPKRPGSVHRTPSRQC
In short: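 Membranes from CHO cells expressing human M1 receptor, harvested at 80-100% confluence. Competition against 0.2 nM [3H]quinuclidinyl benzilate in 25 mM sodium phosphate pH 7.4 with 5 mM MgCl2; 30 min at 37 °C, triplicate. Nonspecific binding with 10 μM atropine. Filtration and scintillation counting.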

[3] = target: Muscarinic acetylcholine receptor M4 (Homo sapiens) (UniProt P08173); experiment: Inhibitory activity against [3H]-cyclic AMP accumulation in CHO transfected cells mediated by Muscarinic acetylcholine receptor M4
[4] = target: T2, Muscarinic acetylcholine receptor M4 (Homo sapiens, UniProt P08173); experiment: Inhibition of binding of [3H]quinuclidinyl benzilate to muscarinic receptors in membranes of CHO cells transfected with Muscarinic acetylcholine receptor M4; assay type: cell membranes
T2 sequence (P08173 whole entry): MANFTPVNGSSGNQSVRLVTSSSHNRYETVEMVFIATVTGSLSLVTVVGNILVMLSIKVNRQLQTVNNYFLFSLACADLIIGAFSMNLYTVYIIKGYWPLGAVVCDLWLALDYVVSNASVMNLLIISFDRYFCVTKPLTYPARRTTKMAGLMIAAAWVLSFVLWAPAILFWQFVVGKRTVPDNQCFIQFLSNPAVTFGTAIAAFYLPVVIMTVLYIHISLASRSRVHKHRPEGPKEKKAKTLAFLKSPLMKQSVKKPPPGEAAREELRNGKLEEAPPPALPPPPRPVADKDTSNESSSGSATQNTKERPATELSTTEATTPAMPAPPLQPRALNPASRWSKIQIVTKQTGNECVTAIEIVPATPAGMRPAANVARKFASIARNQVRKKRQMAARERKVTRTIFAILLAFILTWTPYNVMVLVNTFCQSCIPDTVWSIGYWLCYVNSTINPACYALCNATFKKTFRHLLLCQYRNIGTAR

CC(=O)OC1CC2CCCC1N2 (centres undefined)
pEC50 [1]: 7.64 | pKi [2]: 4.68 | IC50 [3]: 11 nM (agonist) | pKi [4]: 7.48
